# Assay results reported in ChEMBL document CHEMBL5257040, “Discovery of VU2957 (Valiglurax): An mGlu4 Positive Allosteric Modulator Evaluated as a Preclinical Candidate for the Treatment of Parkinson's Disease” (ACS Med Chem Lett, 2019).
# How the values were obtained:
# [1] = Oral bioavailability in Cynomolgus monkey at 3 mg/kg administered as spray-dried dispersion formulation and measured upto 24 hrs by LC-MS/MS analysis; assay type: ADME, organism-based, Macaca fascicularis; conditions: in vivo
# How it was run: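 Cynomolgus oral dosing used a spray-dried dispersion of the compound with HPMCP-HP55 polymer at a 25%/75% drug-to-polymer ratio. Oral bioavailability (%F) was determined from plasma exposure.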
# [2] = AUC in Sprague-Dawley rat at 3 mg/kg, po administered as spray-dried dispersion formulation and measured after 24 hrs by LC-MS/MS analysis; assay type: ADME, organism-based; design: dose 3 mg/kg, time 24 hrs, route po; conditions: in vivo
# How it was run: (§1)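 Rats were dosed orally at 3, 10 and 30 mg/kg with a spray-dried dispersion of the free base and HPMCP-HP55 polymer (25%/75%), in 30% Dexolve. Total plasma Cmax and AUC were measured, N = 3.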
# [3] = Cmax in Sprague-Dawley rat at 3 mg/kg, po administered as spray-dried dispersion formulation and measured after 24 hrs by LC-MS/MS analysis; assay type: ADME, organism-based; design: time 24 hrs, dose 3 mg/kg, route po; conditions: in vivo; how it was run: as §1
# [4] = Drug uptake in cerebrospinal fluid of haloperidol-induced catalepsy Sprague-Dawley rat model at 0.3 to 30 mg/kg,po; assay type: ADME, organism-based; conditions: in vivo, dose 0.3-30 mg/kg, read-out: Ct
# How it was run: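 Rats were given haloperidol 1.5 mg/kg i.p. to induce catalepsy and dosed orally at 0.3–30 mg/kg, N = 8–10 per group. Total plasma and CSF concentrations were measured alongside the catalepsy read-out. Satellite rats were used for PK in the time-course study.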
# [5] = Oral bioavailability in Cynomolgus monkey at 3 mg/kg and measured upto 24 hrs by LC-MS/MS analysis; assay type: ADME, organism-based, Macaca fascicularis; conditions: in vivo
# How it was run: (§2)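 Single-dose iv and oral PK in separate arms: mouse 1 mg/kg iv / 3 mg/kg po, SD rat 0.2/3, beagle 0.5/3, cynomolgus 0.2/3 mg/kg. Plasma parameters (Vss, Tmax, F) are means of two to three animals per species.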
# [6] = AUC (0 to infinity) in Cynomolgus monkey at 3 mg/kg, po and measured upto 24 hrs by LC-MS/MS analysis; assay type: ADME, organism-based, Macaca fascicularis; design: time < 24 hrs, dose 3 mg/kg, route po; conditions: in vivo
# How it was run: (§3)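 Single oral 3 mg/kg dose in mouse, SD rat, beagle dog and cynomolgus monkey. Total plasma exposure after the oral dose gave Cmax, Tmax, AUC0-inf and F. Values are means of two to three animals.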
# [7] = Clearance in Cynomolgus monkey plasma at 0.2 mg/kg, iv and measured upto 24 hrs by LC-MS/MS analysis; assay type: ADME, organism-based, Macaca fascicularis
# How it was run: (§4)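 Single intravenous doses: mouse 1 mg/kg, SD rat 0.2 mg/kg, beagle dog 0.5 mg/kg, cynomolgus monkey 0.2 mg/kg. Plasma clearance, Vss and elimination half-life came from the plasma profiles. Values are means of two to three animals.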
# [8] = Oral bioavailability in Beagle dog at 3 mg/kg and measured upto 24 hrs by LC-MS/MS analysis; assay type: ADME, organism-based, Canis lupus familiaris; conditions: in vivo; how it was run: as §2
# [9] = AUC (0 to infinity) in Beagle dog at 3 mg/kg, po and measured upto 24 hrs by LC-MS/MS analysis; assay type: ADME, organism-based, Canis lupus familiaris; design: time < 24 hrs, dose 3 mg/kg, route po; conditions: in vivo; how it was run: as §3
# [10] = Tmax in Beagle dog at 3 mg/kg, po and measured upto 24 hrs by LC-MS/MS analysis; assay type: ADME, organism-based, Canis lupus familiaris; conditions: in vivo; how it was run: as §2
# [11] = Volume of distribution at steady state in Beagle dog at 0.5 mg/kg, iv and measured upto 24 hrs by LC-MS/MS analysis; assay type: ADME, organism-based, Canis lupus familiaris; conditions: in vivo, read-out: Vdss; how it was run: as §2
# [12] = Elimination half life in Sprague-Dawley rat at 0.2 mg/kg, iv and measured upto 24 hrs by LC-MS/MS analysis; assay type: ADME, organism-based; conditions: in vivo, read-out: beta t1/2 (converted); how it was run: as §4
# [13] = Unbound brain-to-plasma concentration ratio in CD-1 mouse at 1 mg/kg,iv and measured upto 24 hrs by LC-MS/MS analysis; assay type: ADME, organism-based; conditions: read-out: K(p,uu,brain)
# [14] = Brain to plasma permeability coefficient, Kp in CD-1 mouse plasma at 1 mg/kg,iv and measured upto 24 hrs by LC-MS/MS analysis; assay type: ADME, organism-based
# How it was run: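 Total brain to total plasma partition coefficient (Kp) measured in mouse, SD rat and cynomolgus monkey. The unbound ratio (Kp,uu) was corrected with brain homogenate binding. Values are means of two to three animals.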
# [15] = Tmax in CD-1 mouse plasma at 3 mg/kg, po and measured upto 24 hrs by LC-MS/MS analysis; assay type: ADME, organism-based; how it was run: as §2
# P-gp (ABCB1) = P-gp (ABCB1) (Homo sapiens, UniProt P08183); assay: Substrate activity at human P-gp assessed as apparent permeability; assay type: ADME; conditions: not told
# [16] = Unbound brain-to-plasma concentration ratio in cynomolgus monkey at 0.2 mg/kg, iv and measured upto 1 hrs by LC-MS/MS analysis; assay type: ADME, organism-based, Macaca fascicularis; conditions: read-out: K(p,uu,brain)
# Cytochrome P450 2B6 = Cytochrome P450 2B6 (Homo sapiens, UniProt P20813); assay: Induction of CYP2B6 in human hepatocytes; assay type: ADME, cell-based
# How it was run: (§5)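 CYP1A2, 2B6 and 3A4 induction measured in human hepatocytes.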
# Cytochrome P450 3A4 = Cytochrome P450 3A4 (Homo sapiens, UniProt P08684); assay: Induction of CYP3A4 in human hepatocytes; assay type: ADME, cell-based; how it was run: as §5
# Cytochrome P450 1A2 = Cytochrome P450 1A2 (Homo sapiens, UniProt P05177); assay: Induction of CYP1A2 in human hepatocytes; assay type: ADME, cell-based; how it was run: as §5
# Cytochrome P450 2C9 = Cytochrome P450 2C9 (Homo sapiens, UniProt P11712); assay: Inhibition of CYP2C9 in human liver microsomes using […] as substrate preincubated for 15 mins followed by NADPH addition and measured after 8 mins by LC/MS/MS analysis; assay type: ADME, Microsome
# [17] = Metabolic stability in cynomolgus monkey liver microsomes assessed as intrinsic clearance at 1 uM preincubated for 5 mins followed by NADPH addition and measured for 45 mins by LC/MS/MS analysis; assay type: ADME, Macaca fascicularis, Microsome; conditions: time 50 min, read-out: CLH
# [18] = Metabolic stability in human liver microsomes assessed as intrinsic clearance at 1 uM preincubated for 5 mins followed by NADPH addition and measured for 45 mins by LC/MS/MS analysis; assay type: ADME, Microsome; conditions: time 50 min, read-out: CLH
# [19] = Protein binding in cynomolgus monkey plasma assessed as fraction unbound incubated for 4 hrs by equilibrium dialysis based LC/MS/MS analysis; assay type: ADME, cell-free, Macaca fascicularis
# HCN4 = HCN4 (Homo sapiens, UniProt Q9Y3Q4); assay: Inhibition of HCN4 (unknown origin) at 10 uM; assay type: toxicity
# How it was run: (§6)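 Cardiac ion channel electrophysiology (functional EP) panel, with percent inhibition measured at 10 μM.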
# Kir2.1 = Kir2.1 (Homo sapiens, UniProt Q7Z4S6); assay: Inhibition of Kir2.1 (unknown origin) at 10 uM; assay type: toxicity; how it was run: as §6
# KCNQ1/MINK = KCNQ1/MINK (Homo sapiens, UniProt P51787+Q8N4C8); assay: Inhibition of KCNQ1/MINK (unknown origin) at 10 uM; assay type: toxicity; how it was run: as §6
# [20] = target: Amine oxidase [flavin-containing] A (Homo sapiens, UniProt P21397); assay: Binding affinity to MAO-A (unknown origin)
# [21] = target: Metabotropic glutamate receptor 8 (Rattus norvegicus, UniProt P70579); assay: Positive allosteric modulator activity at rat mGlu8 in human HEK cells co-expressing […] assessed as increase in by thallium flux preincubated for 2.5 mins followed by gluatamate addition by thallium flux assay; assay type: cell-based
# [22] = target: Metabotropic glutamate receptor 6 (Homo sapiens, UniProt O15303); assay: Positive allosteric modulator activity at human mGlu6 in human HEK cells co-expressing […] assessed as increase in by thallium flux preincubated for 2.5 mins followed by gluatamate addition by thallium flux assay; assay type: cell-based
# [23] = target: Metabotropic glutamate receptor 3 (Rattus norvegicus, UniProt P31422); assay: Positive allosteric modulator activity at rat mGlu3 in human HEK cells co-expressing […] assessed as increase in by thallium flux preincubated for 2.5 mins followed by gluatamate addition by thallium flux assay; assay type: cell-based
# Chain of HCN4 (Q9Y3Q4 whole entry): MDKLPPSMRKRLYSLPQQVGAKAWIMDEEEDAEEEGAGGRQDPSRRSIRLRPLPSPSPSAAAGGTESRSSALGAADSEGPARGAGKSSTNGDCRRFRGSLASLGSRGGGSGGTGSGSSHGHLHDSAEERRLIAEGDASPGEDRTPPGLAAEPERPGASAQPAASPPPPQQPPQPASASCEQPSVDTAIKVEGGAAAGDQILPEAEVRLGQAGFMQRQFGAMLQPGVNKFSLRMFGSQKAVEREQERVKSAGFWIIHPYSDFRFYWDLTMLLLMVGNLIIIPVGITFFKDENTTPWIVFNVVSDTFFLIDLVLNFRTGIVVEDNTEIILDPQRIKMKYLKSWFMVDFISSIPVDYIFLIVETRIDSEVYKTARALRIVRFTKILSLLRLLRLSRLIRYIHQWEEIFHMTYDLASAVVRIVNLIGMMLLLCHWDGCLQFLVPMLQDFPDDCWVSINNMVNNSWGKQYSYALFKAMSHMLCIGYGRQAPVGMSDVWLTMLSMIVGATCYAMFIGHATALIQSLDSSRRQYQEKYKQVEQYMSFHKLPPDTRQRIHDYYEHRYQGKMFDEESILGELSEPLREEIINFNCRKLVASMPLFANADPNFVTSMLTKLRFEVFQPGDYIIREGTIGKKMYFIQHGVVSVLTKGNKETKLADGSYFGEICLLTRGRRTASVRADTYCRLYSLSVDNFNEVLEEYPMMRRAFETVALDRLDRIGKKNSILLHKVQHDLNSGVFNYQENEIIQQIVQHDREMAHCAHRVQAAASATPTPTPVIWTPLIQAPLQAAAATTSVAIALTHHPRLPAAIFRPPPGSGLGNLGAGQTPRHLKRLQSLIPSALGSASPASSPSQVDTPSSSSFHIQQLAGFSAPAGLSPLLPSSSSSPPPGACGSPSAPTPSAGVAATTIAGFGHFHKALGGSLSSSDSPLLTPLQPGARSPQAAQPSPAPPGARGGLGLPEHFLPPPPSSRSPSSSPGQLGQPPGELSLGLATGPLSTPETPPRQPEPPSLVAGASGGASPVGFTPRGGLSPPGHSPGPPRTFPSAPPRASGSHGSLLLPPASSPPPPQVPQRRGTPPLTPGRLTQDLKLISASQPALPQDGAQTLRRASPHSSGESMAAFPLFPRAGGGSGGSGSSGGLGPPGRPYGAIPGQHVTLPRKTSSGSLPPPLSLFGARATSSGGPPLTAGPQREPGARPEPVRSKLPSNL
# Chain of P-gp (ABCB1) (P08183 whole entry): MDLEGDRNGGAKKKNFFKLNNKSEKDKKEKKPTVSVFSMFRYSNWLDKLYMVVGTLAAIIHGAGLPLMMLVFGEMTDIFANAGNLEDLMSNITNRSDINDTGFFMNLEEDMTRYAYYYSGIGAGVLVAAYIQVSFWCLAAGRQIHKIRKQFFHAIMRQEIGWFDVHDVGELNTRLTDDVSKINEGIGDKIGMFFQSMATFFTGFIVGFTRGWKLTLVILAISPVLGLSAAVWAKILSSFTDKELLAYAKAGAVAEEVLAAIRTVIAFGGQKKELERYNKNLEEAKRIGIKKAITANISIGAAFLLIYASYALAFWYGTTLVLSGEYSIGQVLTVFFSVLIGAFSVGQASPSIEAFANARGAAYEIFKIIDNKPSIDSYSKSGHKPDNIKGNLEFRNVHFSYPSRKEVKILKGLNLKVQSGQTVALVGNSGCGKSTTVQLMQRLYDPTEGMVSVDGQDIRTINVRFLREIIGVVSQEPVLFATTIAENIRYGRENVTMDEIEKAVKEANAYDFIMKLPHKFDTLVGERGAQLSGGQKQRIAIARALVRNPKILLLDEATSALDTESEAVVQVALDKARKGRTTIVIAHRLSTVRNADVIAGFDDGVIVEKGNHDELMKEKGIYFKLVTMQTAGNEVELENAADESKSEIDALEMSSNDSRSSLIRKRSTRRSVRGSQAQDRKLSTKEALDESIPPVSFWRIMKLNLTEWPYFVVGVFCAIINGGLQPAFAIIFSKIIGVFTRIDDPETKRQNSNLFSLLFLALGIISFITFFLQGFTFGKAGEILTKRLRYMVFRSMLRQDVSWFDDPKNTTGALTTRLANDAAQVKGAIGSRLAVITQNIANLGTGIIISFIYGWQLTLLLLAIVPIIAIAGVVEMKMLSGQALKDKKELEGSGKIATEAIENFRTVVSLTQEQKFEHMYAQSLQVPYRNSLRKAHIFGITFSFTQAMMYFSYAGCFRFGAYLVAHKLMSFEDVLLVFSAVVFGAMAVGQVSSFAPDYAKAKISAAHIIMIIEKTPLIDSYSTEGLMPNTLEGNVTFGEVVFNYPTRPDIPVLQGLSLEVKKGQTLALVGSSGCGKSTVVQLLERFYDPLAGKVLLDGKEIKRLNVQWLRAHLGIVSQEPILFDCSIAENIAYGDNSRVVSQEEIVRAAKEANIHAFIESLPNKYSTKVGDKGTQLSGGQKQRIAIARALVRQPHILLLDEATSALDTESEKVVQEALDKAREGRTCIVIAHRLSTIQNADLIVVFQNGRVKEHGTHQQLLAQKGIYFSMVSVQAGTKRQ
# Chain of Cytochrome P450 2C9 (P11712 whole entry): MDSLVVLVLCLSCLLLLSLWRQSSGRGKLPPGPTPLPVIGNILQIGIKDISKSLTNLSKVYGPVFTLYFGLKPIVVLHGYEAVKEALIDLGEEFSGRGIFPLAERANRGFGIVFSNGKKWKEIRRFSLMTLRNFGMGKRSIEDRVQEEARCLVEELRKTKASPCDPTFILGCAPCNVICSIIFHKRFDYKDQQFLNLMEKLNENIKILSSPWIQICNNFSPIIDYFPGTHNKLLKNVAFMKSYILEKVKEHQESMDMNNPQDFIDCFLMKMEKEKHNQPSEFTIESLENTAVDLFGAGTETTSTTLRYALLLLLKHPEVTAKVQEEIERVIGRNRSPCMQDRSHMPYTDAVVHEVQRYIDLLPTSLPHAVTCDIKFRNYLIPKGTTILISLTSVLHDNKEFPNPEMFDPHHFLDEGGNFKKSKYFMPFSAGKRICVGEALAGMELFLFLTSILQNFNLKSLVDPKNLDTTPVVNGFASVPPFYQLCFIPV
# Chain of Metabotropic glutamate receptor 8 (P70579 whole entry): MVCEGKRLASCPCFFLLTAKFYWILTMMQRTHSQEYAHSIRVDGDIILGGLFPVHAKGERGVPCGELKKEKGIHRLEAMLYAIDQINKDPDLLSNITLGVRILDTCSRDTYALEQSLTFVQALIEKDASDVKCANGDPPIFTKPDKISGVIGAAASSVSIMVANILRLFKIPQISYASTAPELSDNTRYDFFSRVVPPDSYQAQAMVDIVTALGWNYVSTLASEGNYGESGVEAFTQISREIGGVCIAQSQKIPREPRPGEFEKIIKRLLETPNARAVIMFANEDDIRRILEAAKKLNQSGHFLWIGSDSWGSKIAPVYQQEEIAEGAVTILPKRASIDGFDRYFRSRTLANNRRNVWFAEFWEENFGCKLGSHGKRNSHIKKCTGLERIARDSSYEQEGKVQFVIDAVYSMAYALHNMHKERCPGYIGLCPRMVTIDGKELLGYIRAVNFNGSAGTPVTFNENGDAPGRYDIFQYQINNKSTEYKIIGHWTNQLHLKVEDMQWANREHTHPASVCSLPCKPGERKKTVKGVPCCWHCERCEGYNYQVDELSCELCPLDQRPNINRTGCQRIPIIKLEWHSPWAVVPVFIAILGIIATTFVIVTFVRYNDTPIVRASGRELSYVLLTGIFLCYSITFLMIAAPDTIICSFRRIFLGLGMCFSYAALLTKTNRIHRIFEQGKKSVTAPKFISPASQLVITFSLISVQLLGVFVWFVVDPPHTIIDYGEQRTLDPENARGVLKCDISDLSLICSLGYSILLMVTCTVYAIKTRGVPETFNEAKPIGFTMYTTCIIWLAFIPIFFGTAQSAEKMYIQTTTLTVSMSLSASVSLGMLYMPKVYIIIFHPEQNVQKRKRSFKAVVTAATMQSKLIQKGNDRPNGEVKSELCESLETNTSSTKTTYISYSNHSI
# Chain of Amine oxidase [flavin-containing] A (P21397 whole entry): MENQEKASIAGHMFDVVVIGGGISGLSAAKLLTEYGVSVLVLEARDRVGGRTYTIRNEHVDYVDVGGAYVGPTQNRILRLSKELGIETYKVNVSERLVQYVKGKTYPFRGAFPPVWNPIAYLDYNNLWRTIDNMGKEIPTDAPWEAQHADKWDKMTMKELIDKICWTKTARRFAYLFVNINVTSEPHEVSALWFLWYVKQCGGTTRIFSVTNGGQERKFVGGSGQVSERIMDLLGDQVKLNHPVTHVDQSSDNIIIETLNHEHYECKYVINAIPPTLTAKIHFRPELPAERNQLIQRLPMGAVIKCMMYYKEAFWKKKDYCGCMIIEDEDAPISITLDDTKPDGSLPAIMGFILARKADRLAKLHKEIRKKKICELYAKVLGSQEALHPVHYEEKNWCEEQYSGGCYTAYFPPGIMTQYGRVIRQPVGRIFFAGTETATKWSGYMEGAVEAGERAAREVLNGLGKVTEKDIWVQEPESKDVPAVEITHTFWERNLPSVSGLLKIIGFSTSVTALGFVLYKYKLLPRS
# Chain of Cytochrome P450 2B6 (P20813 whole entry): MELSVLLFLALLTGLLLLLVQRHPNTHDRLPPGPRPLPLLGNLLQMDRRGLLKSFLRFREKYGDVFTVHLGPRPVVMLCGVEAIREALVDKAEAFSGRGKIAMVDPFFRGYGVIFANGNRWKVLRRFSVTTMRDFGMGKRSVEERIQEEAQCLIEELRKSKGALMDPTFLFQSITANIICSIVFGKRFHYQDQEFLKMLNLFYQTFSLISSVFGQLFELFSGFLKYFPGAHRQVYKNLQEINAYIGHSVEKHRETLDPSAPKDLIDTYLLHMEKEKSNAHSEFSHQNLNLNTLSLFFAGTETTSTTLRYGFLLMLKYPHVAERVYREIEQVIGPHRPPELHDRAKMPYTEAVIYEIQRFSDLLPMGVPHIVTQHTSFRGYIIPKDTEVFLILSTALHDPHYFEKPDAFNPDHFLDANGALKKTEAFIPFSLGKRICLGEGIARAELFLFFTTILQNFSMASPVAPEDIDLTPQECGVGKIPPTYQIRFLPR
smiles,measurement,setting,value
FC(F)(F)c1nccc2cc(Nc3n[nH]c4ncccc34)ccc12,bioavailability,[1],58%
same,AUC at 24 h,[2],5.92 µM·h
same,Cmax,[3],630 nM
same,concentration,[4],148 nM
same,bioavailability,[5],31.6%
same,AUC(0-inf),[6],2.81 µM·h
same,clearance,[7],17.1 mL/min/kg
same,bioavailability,[8],37.5%
same,AUC(0-inf),[9],1.82 µM·h
same,Tmax,[10],1 h
same,Vd,[11],4.3 L/kg
same,half-life,[12],1.05 h
same,Kp uu at 24 h,[13],0.16
same,Kp at 24 h,[14],0.78
same,Tmax,[15],0.42 h
same,Papp,P-gp (ABCB1),8 ×10⁻⁶ cm/s
same,Kp uu at 1 h,[16],0.07
same,Activity,Cytochrome P450 2B6,Not Active
same,Activity,Cytochrome P450 3A4,Not Active
same,Activity,Cytochrome P450 1A2,Not Active
same,IC50,Cytochrome P450 2C9,> 30 µM
same,CLint scaled at 1 µM,[17],8.8 mL/min/kg
same,CLint scaled at 1 µM,[18],9.1 mL/min/kg
same,fraction unbound at 4 h,[19],0.016
same,inhibition at 10 µM,HCN4,< 50%
same,inhibition at 10 µM,Kir2.1,< 50%
same,inhibition at 10 µM,KCNQ1/MINK,< 50%
same,EC50,[20],> 30 µM
same,EC50,[21],> 10 µM
same,EC50,[22],> 10 µM
same,EC50,[23],> 10 µM
